Assay results gathered from unrelated publications.
Read-out: metabolic stability
Host: human

Compound | medium | concentration | time | pH | quantity | value
Cc1ncc2n1-c1ccc(Cl)cc1C(c1ccccc1F)=NC2 | hepatocytes | 0.5 µM | – | pH 7.4 | hepatocyte CLint | 57.7 µL/min/10⁶ cells
CNC(C)Cc1ccc2nsnc2c1 (stereo not shown) | liver microsomes | 0.5 µM | – | – | scaled CLint | 11.2 mL/min/kg
CN1C(=O)Cc2ccc(F)c(CCNCC[C@H]3CN(c4ccc5c(n4)NC(=O)CO5)C(=O)O3)c21 | hepatocytes | 0.5 µM | – | – | hepatocyte CLint | < 8.2 µL/min/10⁶ cells
CONC(=O)[C@H]1[C@@H](O)[C@@]2(O)c3c(OC)cc(OC)cc3O[C@@]2(c2ccc(OC)cc2)[C@@H]1c1ccccc1 | liver microsomes | – | – | – | microsomal CLint | 11.6 µL/min/mg
CC(C)C[C@H](NC(=O)[C@@H]1COCCCCCCC(=O)NCC(=O)N2CCC[C@H]2C(=O)N1)C(=O)[C@@]1(C)CO1 | liver microsomes | 2 µM | 1 h | – | scaled CLint | 51.7 mL/min/kg
Cn1c(=O)ccc2ccc(F)c(CCNC[C@H]3CN(c4cnc5c(n4)NC(=O)CO5)C(=O)O3)c21 | hepatocytes | 0.5 µM | – | – | hepatocyte CLint | 2 µL/min/10⁶ cells
C[C@]12CC[C@H]3[C@@H](CCC4=CC(=O)CC[C@@]43C)[C@@H]1CC[C@@H]2O | hepatocytes | 1 µM | – | – | hepatocyte CLint | 110 µL/min/10⁶ cells
COc1ccc2c(c1)[C@]13CCCC[C@@H]1[C@H](C2)N(C)CC3 | hepatocytes | 0.5 µM | – | pH 7.4 | hepatocyte CLint | 19 µL/min/10⁶ cells
COCC1=N[C@@]2(O)[C@H](C(=O)N(C)OC)[C@@H](c3ccccc3)[C@]3(c4ccc(OC)cc4)Oc4cc(OC)cc(OC)c4[C@]23N1 | liver microsomes | 1 µM | – | pH 7.4 | microsomal CLint | 55.8 µL/min/mg
O=C(O[C@H]1CCC[C@@]2(C1)OOC1(O2)C2CC3CC(C2)CC1C3)N1CCCCC1 (stereo partly shown) | liver microsomes | – | – | – | microsomal CLint | < 11.6 µL/min/mg
